Source: ChEMBL document CHEMBL3351454, “Design, synthesis, antimicrobial evaluation and molecular docking studies of some new thiophene, pyrazole and pyridone derivatives bearing sulfisoxazole moiety” (2014)
In brackets after ≈: the same amount, converted by molar mass. Activity calls are given as the source filed them. No cut-off for these calls is given here.

How the values were obtained:
Assay type in all cases: functional
Klebsiella pneumoniae [1] = test: Antimicrobial activity against Klebsiella pneumoniae RCMB 010093 assessed as inhibition zone at 5 mg/ml after 24 hrs; conditions: RCMB 010093, 24 h, read-out: IZ
Outline: (§1)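 Agar diffusion on nutrient agar seeded with 10^6 CFU/mL bacteria. Filter-paper disks were loaded with 100 µL of a 5 mg/mL compound solution in DMF, with a DMF-only control. Incubation was 37 °C for 24 h. Inhibition zone in mm (mean ± SD, triplicate plates) was measured beyond the 6 mm diameter.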

Escherichia coli [2] = test: Antimicrobial activity against Escherichia coli RCMB 010052 assessed as inhibition zone at 5 mg/ml after 24 hrs; conditions: RCMB 010052, 24 h, read-out: IZ; outline: as §1
Proteus vulgaris [3] = test: Antimicrobial activity against Proteus vulgaris RCMB 010085 assessed as inhibition zone at 5 mg/ml after 24 hrs; conditions: for zone of inhibition at 5000 µg/mL: RCMB 010085, 24 h, read-out: IZ; outline: as §1
Klebsiella pneumoniae [4] = test: Antimicrobial activity against Klebsiella pneumoniae RCMB 010093 assessed as absence of turbidity after 24 hrs; conditions: RCMB 010093, 24 h
Outline: (§2)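 Broth microdilution in Müller–Hinton broth. DMF stocks at 1000 µg/mL were diluted in broth to give twofold serial dilutions over 500–0.007 µg/mL. Bacterial inoculum was about 10^6 CFU/mL in 96-well plates, sealed and incubated at 37 °C for 24 h in a humid chamber. MIC was taken as the lowest concentration with no visible turbidity. DMF and uninoculated-medium controls were included. Only compounds giving zones >10 mm were tested.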

Streptococcus pneumoniae [5] = test: Antimicrobial activity against Streptococcus pneumoniae RCMB 010010 assessed as absence of turbidity after 24 hrs; conditions: RCMB 010010, 24 h; outline: as §2
[6] = test system: Syncephalastrum racemosum; test: Antifungal activity against Syncephalastrum racemosum RCMB 05922 assessed as absence of turbidity after 48 hrs; conditions: RCMB 05922, 48 h
Proteus vulgaris [7] = test: Antimicrobial activity against Proteus vulgaris RCMB 010085 assessed as absence of turbidity after 24 hrs; outline: as §2
Geotrichum candidum [8] = test: Antifungal activity against Geotrichum candidum RCMB 05097 assessed as inhibition zone at 5 mg/ml after 48 hrs; conditions: RCMB 05097, 48 h, read-out: IZ
Outline: (§3)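 Disk diffusion on nutrient agar seeded with 10^4 CFU/mL fungus. Sterile filter-paper disks carried 100 µL of a 5 mg/mL DMF solution, and DMF alone served as control. Plates were incubated at 25 °C for 48 h. Mean inhibition zone in mm ± SD was read beyond the 6 mm diameter, in triplicate.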

Aspergillus fumigatus [9] = test: Antifungal activity against Aspergillus fumigatus RCMB 02568 assessed as inhibition zone at 5 mg/ml after 48 hrs; conditions: RCMB 02568, 48 h, read-out: IZ; outline: as §3
[10] = test system: Syncephalastrum racemosum; test: Antifungal activity against Syncephalastrum racemosum RCMB 05922 assessed as inhibition zone at 5 mg/ml after 48 hrs; conditions: RCMB 05922, 48 h, read-out: IZ
Bacillus subtilis [11] = test: Antimicrobial activity against Bacillis subtilis RCMB 010067 assessed as absence of turbidity after 24 hrs; conditions: RCMB 010067, 24 h; outline: as §2
[12] = test system: Staphylococcus epidermidis; test: Antimicrobial activity against Staphylococcus epidermidis RCMB 010024 assessed as absence of turbidity after 24 hrs; conditions: RCMB 010024, 24 h; outline: as §2
[13] = test system: Staphylococcus epidermidis; test: Antimicrobial activity against Staphylococcus epidermidis RCMB 010024 assessed as inhibition zone at 5 mg/ml after 24 hrs; conditions: RCMB 010024, 24 h, read-out: IZ; outline: as §1
Streptococcus pneumoniae [14] = test: Antimicrobial activity against Streptococcus pneumoniae RCMB 010010 assessed as inhibition zone at 5 mg/ml after 24 hrs; conditions: RCMB 010010, 24 h, read-out: IZ; outline: as §1
Geotrichum candidum [15] = test: Antifungal activity against Geotrichum candidum RCMB 05097 assessed as absence of turbidity after 48 hrs; conditions: RCMB 05097, 48 h
Outline: as §2, with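 “Sabouraud liquid medium.” for “Müller–Hinton broth.”, “Fungal” for “Bacterial”, “10^4” for “10^6”, “25” for “37”, “48” for “24”, “included.” for “included. Only compounds giving zones >10 mm were tested.”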

Bacillus subtilis [16] = test: Antimicrobial activity against Bacillis subtilis RCMB 010067 assessed as inhibition zone at 5 mg/ml after 24 hrs; conditions: RCMB 010067, 24 h, read-out: IZ; outline: as §1
Escherichia coli [17] = test: Antimicrobial activity against Escherichia coli RCMB 010052 assessed as absence of turbidity after 24 hrs; conditions: RCMB 010052, 24 h; outline: as §2
Aspergillus fumigatus [18] = test: Antifungal activity against Aspergillus fumigatus RCMB 02568 assessed as absence of turbidity after 48 hrs; conditions: RCMB 02568, 48 h
Outline: as §2, with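 “Sabouraud liquid medium.” for “Müller–Hinton broth.”, “Fungal” for “Bacterial”, “10^4” for “10^6”, “25” for “37”, “48” for “24”, “included.” for “included. Only compounds giving zones >10 mm were tested.”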

Row | Structure (SMILES) | zone of inhibition at 5000 µg/mL (Klebsiella pneumoniae [1]) [mm] | zone of inhibition at 5000 µg/mL (Escherichia coli [2]) [mm] | zone of inhibition at 5000 µg/mL (Proteus vulgaris [3]) [mm] | MIC (Klebsiella pneumoniae [4]) [µg/mL] | MIC (Streptococcus pneumoniae [5]) [µg/mL] | MIC [6] [µg/mL] | MIC (Proteus vulgaris [7]; RCMB 010085, 24 h) [µg/mL] | zone of inhibition at 5000 µg/mL (Geotrichum candidum [8]) [mm] | zone of inhibition at 5000 µg/mL (Aspergillus fumigatus [9]) [mm] | zone of inhibition at 5000 µg/mL [10] [mm] | MIC (Bacillus subtilis [11]) [µg/mL] | MIC [12] [µg/mL] | zone of inhibition at 5000 µg/mL [13] [mm] | zone of inhibition at 5000 µg/mL (Streptococcus pneumoniae [14]) [mm] | MIC (Geotrichum candidum [15]) [µg/mL] | zone of inhibition at 5000 µg/mL (Bacillus subtilis [16]) [mm] | MIC (Escherichia coli [17]) [µg/mL] | MIC (Aspergillus fumigatus [18]) [µg/mL] | Activity (Proteus vulgaris [3]) | MIC (Proteus vulgaris [7])
1 | CC(=O)c1sc(NC23CC4CC(CC(C4)C2)C3)c(C(=O)Nc2ccc(S(=O)(=O)Nc3onc(C)c3C)cc2)c1N | 20.3 | 29.9 | 17.4 | 0.98 (≈ 1.68 µM) | 0.98 (≈ 1.68 µM) | 0.007 (≈ 0.012 µM) | 15.6 (≈ 26.7 µM) | 24.6 | 25.3 | 26.9 | 0.24 (≈ 0.411 µM) | 0.98 (≈ 1.68 µM) | 20.9 | 21.6 | 0.12 (≈ 0.206 µM) | 22.9 | 0.007 (≈ 0.012 µM) | 0.06 (≈ 0.103 µM) |  | 
2 | C=CCNc1sc(C(C)=O)c(N)c1C(=O)Nc1ccc(S(=O)(=O)Nc2onc(C)c2C)cc1 | 18.9 | 18.3 |  | 3.9 (≈ 7.97 µM) | 0.98 (≈ 2 µM) | 0.98 (≈ 2 µM) |  | 21.9 | 20.6 | 21.1 | 0.12 (≈ 0.245 µM) | 3.9 (≈ 7.97 µM) | 19.3 | 20.6 | 0.49 (≈ 1 µM) | 23.7 | 7.81 (≈ 16 µM) | 0.98 (≈ 2 µM) | inactive | inactive
3 | CC(=O)OC[C@H]1O[C@@H](Sc2c(C#N)c(-c3ccc(Cl)cc3)c(C#N)c(=O)n2-c2ccc(S(=O)(=O)Nc3onc(C)c3C)cc2)[C@H](OC(C)=O)[C@@H](OC(C)=O)[C@@H]1OC(C)=O | 25.8 | 23.2 | 21.2 | 0.03 (≈ 0.0346 µM) | 0.06 (≈ 0.0691 µM) | 3.9 (≈ 4.49 µM) | 0.98 (≈ 1.13 µM) | 25.8 | 22.3 | 20.3 | 0.007 (≈ 0.00806 µM) | 0.12 (≈ 0.138 µM) | 24.2 | 25.1 | 0.03 (≈ 0.0346 µM) | 29.8 | 0.24 (≈ 0.276 µM) | 0.49 (≈ 0.564 µM) |  | 
4 | Cc1noc(NS(=O)(=O)c2ccc(NC(=O)/C(C#N)=C/c3ccccc3)cc2)c1C | 21.9 | 20.6 | 18 | 0.49 (≈ 1.16 µM) | 7.81 (≈ 18.5 µM) | 7.81 (≈ 18.5 µM) | 7.81 (≈ 18.5 µM) | 20.9 | 17.1 | 18.8 | 1.95 (≈ 4.62 µM) | 3.9 (≈ 9.23 µM) | 19.1 | 18.4 | 0.98 (≈ 2.32 µM) | 20.3 | 1.95 (≈ 4.62 µM) | 15.6 (≈ 37 µM) |  | 
5 | Cc1cc(C)n(-c2ccc(S(=O)(=O)Nc3onc(C)c3C)cc2)c(=O)c1C#N | 21.4 | 20.9 | 19.5 | 0.98 (≈ 2.46 µM) | 0.12 (≈ 0.301 µM) | 1.95 (≈ 4.89 µM) | 1.85 (≈ 4.64 µM) | 23.1 | 22.9 | 20.3 | 0.06 (≈ 0.151 µM) | 0.98 (≈ 2.46 µM) | 21.4 | 23.8 | 0.24 (≈ 0.602 µM) | 25.3 | 0.98 (≈ 2.46 µM) | 0.24 (≈ 0.602 µM) |  | 
6 | Cc1noc(NS(=O)(=O)c2ccc(-n3c(S)c(C#N)c(-c4cccnc4)c(C#N)c3=O)cc2)c1C | 21 | 19.2 | 17.6 | 0.98 (≈ 1.94 µM) | 0.98 (≈ 1.94 µM) | 3.9 (≈ 7.73 µM) | 7.81 (≈ 15.5 µM) | 22 | 21.2 | 19.2 | 0.24 (≈ 0.476 µM) | 1.95 (≈ 3.86 µM) | 20 | 21.3 | 0.49 (≈ 0.971 µM) | 22.6 | 3.9 (≈ 7.73 µM) | 0.98 (≈ 1.94 µM) |  | 
7 | COc1ccc(-c2c(C#N)c(S)n(-c3ccc(S(=O)(=O)Nc4onc(C)c4C)cc3)c(=O)c2C#N)cc1 | 21.4 | 20.6 | 18.6 | 0.98 (≈ 1.84 µM) | 0.98 (≈ 1.84 µM) | 31.2 (≈ 58.6 µM) | 3.9 (≈ 7.31 µM) | 22.4 | 20.4 | 16.3 | 0.98 (≈ 1.84 µM) | 1.95 (≈ 3.65 µM) | 19.9 | 20.6 | 0.49 (≈ 0.918 µM) | 22.4 | 0.98 (≈ 1.84 µM) | 0.98 (≈ 1.84 µM) |  | 
8 | CNc1sc(C(C)=O)c(N)c1C(=O)Nc1ccc(S(=O)(=O)Nc2onc(C)c2C)cc1 | 16.9 | 17.1 | 18.2 | 15.6 (≈ 33.7 µM) | 16.6 (≈ 35.9 µM) | 62.5 (≈ 135 µM) | 3.9 (≈ 8.41 µM) | 16.4 | 15.8 | 14.1 | 3.9 (≈ 8.41 µM) | 7.81 (≈ 16.8 µM) | 18.7 | 16.6 | 31.2 (≈ 67.4 µM) | 19.1 | 15.6 (≈ 33.7 µM) | 62.5 (≈ 135 µM) |  | 
9 | Cc1noc(NS(=O)(=O)c2ccc(NC(=O)/C(C#N)=C/c3cccnc3)cc2)c1C | 24.2 | 23.7 | 19.3 | 0.12 (≈ 0.283 µM) | 0.06 (≈ 0.142 µM) | 3.9 (≈ 9.21 µM) | 3.9 (≈ 9.21 µM) | 25.6 | 23.4 | 18.7 | 0.03 (≈ 0.0708 µM) | 0.49 (≈ 1.16 µM) | 22.3 | 24.6 | 0.03 (≈ 0.0708 µM) | 26.2 | 0.12 (≈ 0.283 µM) | 0.49 (≈ 1.16 µM) |  | 
10 | Cc1noc(NS(=O)(=O)c2ccc(-n3c(S)c(C#N)c(-c4ccco4)c(C#N)c3=O)cc2)c1C | 22.6 | 21.6 | 18.3 | 0.24 (≈ 0.486 µM) | 0.24 (≈ 0.486 µM) | 0.98 (≈ 1.99 µM) | 7.81 (≈ 15.8 µM) | 24.3 | 22 | 20.6 | 0.12 (≈ 0.243 µM) | 0.98 (≈ 1.99 µM) | 21.4 | 22.6 | 0.12 (≈ 0.243 µM) | 23.6 | 0.98 (≈ 1.99 µM) | 0.49 (≈ 0.993 µM) |  | 
11 | CCOc1ccc(-n2nc(C(=O)Nc3ccc(S(=O)(=O)Nc4onc(C)c4C)cc3)c(N)c2C#N)cc1 | 25.1 | 16.4 | 18.2 | 0.06 (≈ 0.115 µM) | 1.95 (≈ 3.74 µM) | 0.06 (≈ 0.115 µM) | 7.81 (≈ 15 µM) | 21.9 | 23 | 24.6 | 1.95 (≈ 3.74 µM) | 3.9 (≈ 7.48 µM) | 18.9 | 20 | 0.49 (≈ 0.939 µM) | 19.6 | 31.2 (≈ 59.9 µM) | 0.24 (≈ 0.46 µM) |  | 
